Measurements from ChEMBL document CHEMBL1149749, “Antibacterial activity of totarol and its potentiation” (1992).
Values after ≈ are worked out from the molar mass of the structure shown. Active and inactive are the calls of the source. The calls are words filed in the database; no cut-off is given here.

Legend:
Streptococcus mutans [1] = test: Antibacterial activity against Streptococcus mutans ATCC 25175 after 2 days by twofold serial dilution method; assay type: functional; conditions: ATCC 25175, 48 h
Method in brief: (§1)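 Twofold serial broth dilution in each organism's own medium, DMF held at 1% in all tubes. The highest concentration was 400 µg/ml unless otherwise specified. MIC was taken as the lowest concentration with no visible growth, and determinations were done in duplicate.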

Bacillus subtilis [2] = test: Antibacterial activity against Bacillus subtilis ATCC 9372 after 2 days by twofold serial dilution method; assay type: functional; conditions: ATCC 9372, 48 h; method in brief: as §1
Staphylococcus aureus [3] = test: Antibacterial activity against penicillin-susceptible Staphylococcus aureus ATCC 12598 after 2 days by twofold serial dilution method; assay type: functional; conditions: ATCC 12598, 48 h; method in brief: as §1
Cutibacterium acnes [4] = test: Antibacterial activity against Propionibacterium acnes ATCC 11827 after 2 days by twofold serial dilution method; assay type: functional; conditions: ATCC 11827, 48 h; method in brief: as §1
[5] = test system: Corynebacterium ammoniagenes; test: Antibacterial activity against Brevibacterium ammoniagenes ATCC 6872 after 2 days by twofold serial dilution method; assay type: functional; conditions: ATCC 6872, 48 h; method in brief: as §1
Staphylococcus aureus [6] = test: Antibacterial activity against penicillin-resistant Staphylococcus aureus ATCC 29247 after 2 days by twofold serial dilution method; assay type: functional; conditions: ATCC 29247, 48 h
Method in brief: (§2)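 Twofold serial broth dilution, highest concentration 400 µg/ml. Samples were delivered in DMF, kept at 1% in the medium throughout. MIC was the lowest concentration with no visible growth, determined in duplicate.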

Saccharomyces cerevisiae = test: Antifungal activity against Saccharomyces cerevisiae ATCC 7754 up to 400 ug/ml after 2 days by twofold serial dilution method; assay type: functional, organism-based; method in brief: as §1
Cutibacterium acnes [7] = test: Antibacterial activity against Propionibacterium acnes ATCC 11827 up to 400 ug/ml after 2 days by twofold serial dilution method; assay type: functional, organism-based; method in brief: as §1
Pseudomonas aeruginosa = test: Antibacterial activity against Pseudomonas aeruginosa ATCC 10145 up to 400 ug/ml after 2 days by twofold serial dilution method; assay type: functional, organism-based; method in brief: as §1
Bacillus subtilis [8] = test: Antibacterial activity against Bacillus subtilis ATCC 9372 up to 400 ug/ml after 2 days by twofold serial dilution method; assay type: functional, organism-based; method in brief: as §1
Escherichia coli = test: Antibacterial activity against Escherichia coli ATCC 13048 up to 400 ug/ml after 2 days by twofold serial dilution method; assay type: functional, organism-based; method in brief: as §1
Staphylococcus aureus [9] = test: Antibacterial activity against penicillin-susceptible Staphylococcus aureus ATCC 12598 up to 400 ug/ml after 2 days by twofold serial dilution method; assay type: functional, organism-based; method in brief: as §1
Staphylococcus aureus [10] = test: Antibacterial activity against penicillin-resistant Staphylococcus aureus ATCC 29247 up to 400 ug/ml after 2 days by twofold serial dilution method; assay type: functional, organism-based; method in brief: as §2
Klebsiella aerogenes = test: Antibacterial activity against Enterobacter aerogenes ATCC 13048 up to 400 ug/ml after 2 days by twofold serial dilution method; assay type: functional, organism-based; method in brief: as §1
Streptococcus mutans [11] = test: Antibacterial activity against Streptococcus mutans ATCC 25175 up to 400 ug/ml after 2 days by twofold serial dilution method; assay type: functional, organism-based; method in brief: as §1
[12] = test system: Corynebacterium ammoniagenes; test: Antibacterial activity against Brevibacterium ammoniagenes ATCC 6872 up to 400 ug/ml after 2 days by twofold serial dilution method; assay type: functional, organism-based; method in brief: as §1
Malassezia = test: Antifungal activity against Pityrosporum ovale ATCC 14521 up to 400 ug/ml after 2 days by twofold serial dilution method; assay type: functional, organism-based; method in brief: as §1
Candida albicans = test: Antifungal activity against Candida albicans ATCC 18804 up to 400 ug/ml after 2 days by twofold serial dilution method; assay type: functional, organism-based; method in brief: as §1
Penicillium chrysogenum = test: Antifungal activity against Penicillium chrysogenum ATCC 10106 up to 400 ug/ml after 2 days by twofold serial dilution method; assay type: functional, organism-based; method in brief: as §1

Compound | MIC (Streptococcus mutans [1]) [µg/mL] | MIC (Bacillus subtilis [2]) [µg/mL] | MIC (Staphylococcus aureus [3]) [µg/mL] | MIC (Cutibacterium acnes [4]) [µg/mL] | MIC [5] [µg/mL] | MIC (Staphylococcus aureus [6]) [µg/mL] | Activity (Saccharomyces cerevisiae) | Activity (Cutibacterium acnes [7]) | Activity (Pseudomonas aeruginosa) | Activity (Bacillus subtilis [8]) | Activity (Escherichia coli) | Activity (Staphylococcus aureus [9]) | Activity (Staphylococcus aureus [10]) | Activity (Klebsiella aerogenes) | Activity (Streptococcus mutans [11]) | Activity [12] | Activity (Malassezia) | Activity (Candida albicans) | Activity (Penicillium chrysogenum) | other results
CC1(C)S[C@@H]2[C@H](NC(=O)Cc3ccccc3)C(=O)N2[C@H]1C(=O)O [PENICILLIN G] | 0.049 (≈ 0.147 µM) | 50 (≈ 150 µM) | 0.049 (≈ 0.147 µM) | 0.012 (≈ 0.0359 µM) | 0.39 (≈ 1.17 µM) | > 800 | – | – | – | – | – | – | – | – | – | – | – | – | – | –
CC(C)c1c(O)ccc2c1CC[C@H]1[C@@](C)(C(=O)O)CCC[C@]21C | – | – | – | – | – | – | inactive | inactive | inactive | inactive | inactive | inactive | inactive | inactive | inactive | inactive | inactive | inactive | inactive | –
CC(C)c1c(O)ccc2c1CC[C@H]1[C@@](C)(C=O)CCC[C@]21C | – | – | – | – | – | – | inactive | inactive | inactive | inactive | inactive | inactive | inactive | inactive | inactive | inactive | inactive | inactive | inactive | –
CC(C)c1c(O)ccc2c1CC[C@H]1[C@@](C)(CO)CCC[C@]21C | – | – | – | – | – | – | inactive | inactive | inactive | inactive | inactive | inactive | inactive | inactive | inactive | inactive | inactive | inactive | inactive | –
CC(C)c1c(O)ccc2c1CC[C@H]1C(C)(C)CCC[C@]21C [TOTAROL] | 0.78 (≈ 2.72 µM) | 1.56 (≈ 5.45 µM) | 1.56 (≈ 5.45 µM) | 0.39 (≈ 1.36 µM) | 0.78 (≈ 2.72 µM) | 0.78 (≈ 2.72 µM) | inactive | – | inactive | – | inactive | – | – | inactive | – | – | inactive | inactive | inactive | MBC (Streptococcus mutans [1]): 0.78 µg/mL (≈ 2.72 µM); MBC (Bacillus subtilis [2]): 1.56 µg/mL (≈ 5.45 µM); MBC (Staphylococcus aureus [3]): 1.56 µg/mL (≈ 5.45 µM); MBC (Cutibacterium acnes [4]): 0.78 µg/mL (≈ 2.72 µM); MBC [5]: 6.25 µg/mL (≈ 21.8 µM)
CC(C)c1c(O)ccc2c1CC[C@H]1C(C)(C)[C@@H](O)CC[C@]21C [TOTARADIOL] | 200 (≈ 661 µM) | 25 (≈ 82.7 µM) | 50 (≈ 165 µM) | 25 (≈ 82.7 µM) | 100 (≈ 331 µM) | – | inactive | – | inactive | – | inactive | – | – | inactive | – | – | inactive | inactive | inactive | –
